UBC13 polyUb: UBC13 polyubiquitin chain formation inhibitors, primary screen, biochemical, TR-FRET, uHTS. Ubiquitin-conjugating enzyme E2 N (Homo sapiens), P61088. inhibition, % at 20 µM. 0.47% of 330,000 active; in the data active = inhibition above about 45%, passing the limit was not always enough
SENP7 block: SENP7 protease inhibitors, primary screen, biochemical, luminescence, uHTS | Sentrin-specific protease 7 (Homo sapiens), Q9BQF6 | recombinant SENP7, Z-RLRGG-aminoluciferin luminescence, 40 min | inhibition, % at 5 µM | 1.5% of 330,000 active;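 active = inhibition above about 50% at the single test dose, limit read from the data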;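 note: plate controls were DMSO with enzyme for no effect and no enzyme buffer wells for full effect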
Target sequence (Q9BQF6 706-1050 limits assumed): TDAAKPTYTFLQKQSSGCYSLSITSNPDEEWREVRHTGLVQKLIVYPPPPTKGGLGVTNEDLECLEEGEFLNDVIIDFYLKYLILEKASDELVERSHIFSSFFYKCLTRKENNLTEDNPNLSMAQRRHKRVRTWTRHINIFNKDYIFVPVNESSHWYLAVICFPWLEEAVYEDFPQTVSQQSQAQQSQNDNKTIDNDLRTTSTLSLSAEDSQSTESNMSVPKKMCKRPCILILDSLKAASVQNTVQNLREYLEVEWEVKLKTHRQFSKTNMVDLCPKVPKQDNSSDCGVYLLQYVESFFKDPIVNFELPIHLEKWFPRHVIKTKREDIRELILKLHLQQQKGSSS
SENP8 block-1: human SENP8 protease inhibitors, primary screen, biochemical, fluorescence, Nedd8 protein substrate, uHTS; Sentrin-specific protease 8 (Homo sapiens), Q96LD8; recombinant SENP8; inhibition, % at 20 µM; 0.64% of 360,000 active; AID 602440, 2012; in the data active = inhibition mostly above about 40%, no sharp cut-off; inactive = mostly below about 27%
Apaf1 inhib: inhibitors of human Apaf-1 apoptosome, primary screen, biochemical, DEVD-Rh110 fluorescence, uHTS; inhibition, % at 20 µM; AID 489030, 2010; Apoptotic protease-activating factor 1 (Homo sapiens), O14727; 0.71% of 330,000 active; reconstituted apoptosome caspase-3 activity; active = inhibition of at least 40% at 20 µM;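 note: plate controls were DMSO wells for no effect and DEVD-CHO caspase inhibitor wells for full effect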
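Assay system: Apoptosome proteins | Medium: pH 7.5 Hepes buffer with CHAPS, BSA, DTT | Also added: Cytochrome c and DEVD-Rh110 substrate | Times: 30 min plus 50 min, RT | Detection: Rhodamine 110 fluorescence at Ex 480/Em 540 nm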
SENP8 block-2: SENP8 protease inhibitors, primary screen, biochemical, luminescence; AID 2540, 2010; purified SENP8, Z-RLRGG-aminoluciferin cleavage; Sentrin-specific protease 8 (Homo sapiens), Q96LD8; inhibition, % at 10 µM; 1.2% of 330,000 active; in the data active = inhibition above about 50%
SENP6 inh: SENP6 protease inhibitors, primary screen, biochemical, luminescence, uHTS | Sentrin-specific protease 6 (Homo sapiens), Q9GZR1 | Recombinant SENP6 catalytic domain, aminoluciferin luminescence | inhibition, % at 10 µM | 1.8% of 330,000 active | AID 2599, 2010;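 active = inhibition above about 50% at the single tested dose, limit read from the data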;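 note: plate controls were DMSO wells with enzyme for no effect and DMSO wells lacking enzyme for full effect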
SENP8 confirm: SENP8 protease inhibitors, retest, confirmation, biochemical, luminescence, single concentration; shares compounds with SENP7 block; Recombinant SENP8, Z-RLRGG-aminoluciferin luminescence, 60 min; 40% of 6,200 active; inhibition, % at 12.5 µM;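 active = mean inhibition across replicates above about 50%, limit read from the data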
SENP6 confirm: SENP6 protease inhibitors, confirmation, biochemical, luminescence, single concentration; recombinant SENP6, Z-RLRGG-aminoluciferin luminescence; inhibition, % at 12.5 µM; AID 488915, 2010; shares compounds with SENP7 block; 58% of 6,200 active
SENP7 confirm: SENP7 protease inhibitors, retest, confirmation, biochemical, luminescence, single concentration. shares compounds with SENP7 block. recombinant SENP7, Z-RLRGG-aminoluciferin luminescence, 40 min. inhibition, % at 12.5 µM. 69% of 6,200 active. AID 488917, 2010
Casp3 SENP sel: caspase-3 protease inhibitors, confirmation, selectivity assay for SENP inhibitor project, biochemical, single concentration | shares compounds with SENP7 block | purified caspase-3, Z-DEVD-aminoluciferin luminescence, 60 min | inhibition, % at 12.5 µM | 60% of 6,200 active;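 active = mean inhibition above about 50%, limit read from the data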;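 note: plate controls were enzyme with DMSO for no effect and wells without caspase-3 for full effect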
Target sequence (P42574 28-227 limits assumed): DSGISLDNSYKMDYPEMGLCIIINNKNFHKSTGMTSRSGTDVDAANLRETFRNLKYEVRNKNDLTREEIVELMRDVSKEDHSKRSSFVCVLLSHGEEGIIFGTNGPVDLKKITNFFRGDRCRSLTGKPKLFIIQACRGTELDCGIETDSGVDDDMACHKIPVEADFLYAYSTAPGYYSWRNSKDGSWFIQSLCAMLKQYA
SENP luc ctr: luminescence interference (SENP counter-screen) | Pre-incubated SENP8/Z-RLRGG-aminoluciferin, luciferase luminescence interference | inhibition, % at 12.5 µM | shares compounds with SENP7 block | 39% of 6,200 active | AID 488919;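 active = mean inhibition above about 50% when retested at one dose, limit read from the data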;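 note: plate controls were DMSO wells with completed reaction for no effect and substrate without enzyme for full effect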
Starred values were filed as active, the others as inactive; nt = not tested or not shown. An excerpt weighted towards active compounds, which were near 3% of everything screened.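 Rule for the calls, unless noted: active = mean inhibition above about 50% in the one-dose retest (limit read from the data); inactive = the rest.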

SMILES	UBC13 polyUb	SENP7 block	SENP8 block-1	Apaf1 inhib	SENP8 block-2	SENP6 inh	SENP8 confirm	SENP6 confirm	SENP7 confirm	Casp3 SENP sel	SENP luc ctr
CN(CC(=O)Nc1ccccc1Cl)C(=O)COC(=O)c1ccccc1[N+](=O)[O-]	1	101*	3	4	-6	1	0	4	7	4	-2
COc1ccc(C[C@@H]2CN3C(=NC[C@@H]3C)N2C[C@H](C)NC(=O)CCC2CCCCC2)cc1	2	-1	18	14	-12	-5	nt	nt	nt	nt	nt
COc1ccc(C2=CCCCCC2)cc1OC	nt	nt	14	nt	nt	nt	nt	nt	nt	nt	nt
CCCOc1ccc(/C=N/NC(=O)C(=O)Nc2ccccn2)cc1	-7	7	-22	-16	-2	16	nt	nt	nt	nt	nt
CC(C)C[C@@H](CN1CCC[C@H]1CN1C(=O)C(=O)NC[C@@H]1Cc1ccccc1)N1C[C@H](Cc2ccccc2)N(CCc2ccccc2)C(=O)C1=O	nt	nt	6	nt	nt	nt	nt	nt	nt	nt	nt
CCn1c2ccc(F)cc2c2nc3ccccc3nc21	34	5	-291	12	-6	6	nt	nt	nt	nt	nt
CCOC(=O)c1cnc2c(N=Nc3ccccc3)c(N)nn2c1N	-19	70*	25	-5	11	32	-8	-7	5	9	-4
Clc1ccc(-c2cc(-c3ccccc3)on2)cc1	-18	58*	10	3	-4	11	13	9	-2	9	1
Cc1ccc(N2C(=O)[C@@H]3[C@H](C2=O)[C@H]2C=C(C(=O)c4ccccc4)C=CN2[C@@H]3C(=O)c2ccc(Cl)cc2)cc1	-11	-8	5	7	5	5	nt	nt	nt	nt	nt
Cc1ccc(/C=C/C(=O)Nc2nc3ccccc3[nH]2)cc1	-2	18	-22	-9	-12	4	nt	nt	nt	nt	nt
CC(C)C(=O)N1CCN(c2ccccc2NC(=O)c2ccco2)CC1	-2	-9	10	4	2	103*	-7	-6	-7	2	3
Cc1noc(C)c1C(=O)N1CCC1(C)C(=O)NS(=O)(=O)c1ccccc1Cl (centres undefined)	nt	nt	20	nt	nt	nt	nt	nt	nt	nt	nt
Nc1c(C(=O)O)ccc2c1C(=O)c1ccccc1C2=O	-85	4	29	4	54*	-9	69*	66*	83*	79*	73*
CC1CCc2nc(NC(=O)C3COc4ccccc4O3)sc2C1 (centres undefined)	11	43	1	24	45	75*	72*	72*	91*	59*	28
Fc1cccc(Cc2c(C3CCCCC3)nc3c4ccccc4ccn23)c1	nt	nt	-197	nt	nt	nt	nt	nt	nt	nt	nt
Clc1ccc(-c2nc(-c3ccccn3)no2)cc1Cl	0	98*	11	-14	96*	92*	91*	94*	98*	93*	76*
O=C(Nc1ccc(OCc2ccccc2)cc1)c1cccc([N+](=O)[O-])c1	-5	56*	16	-5	-9	-4	-7	-4	6	5	-5
O=C(O)c1ccc2nc(-c3ccccc3)sc2c1	-20	100*	-8	3	94*	98*	98*	99*	102*	96*	98*
Cc1cc(C)cc(NS(=O)(=O)c2cccs2)c1	6	2	12	6	6	14	nt	nt	nt	nt	nt
O=C(O)c1cc2nc3c(c(C(F)(F)F)n2n1)CCc1ccccc1-3	-5	6	-50	6	3	72*	-21	-14	-8	-7	-5
CCCn1cnc2c(SCc3ccccc3Cl)nc(N)nc21	nt	nt	4	nt	nt	nt	nt	nt	nt	nt	nt
CCOC(=O)Cc1csc(NC(=O)c2ccc3c(c2)OCO3)n1	3	20	3	5	-3	15	nt	nt	nt	nt	nt
CC(=O)Nc1ccc(NC(=O)Nc2ccccc2C)cc1	0	16	27	-26	-2	15	nt	nt	nt	nt	nt
O=C(Oc1ccc2ccccc2c1Cl)N1CCCC1	10	57*	16	21	38	73*	48	52*	84*	53*	59*
Cc1ccc2nc(-c3ccccn3)[nH]c2c1	-12	91*	-91	-10	83*	90*	92*	91*	100*	96*	91*
SMILES	UBC13 polyUb	SENP7 block	SENP8 block-1	Apaf1 inhib	SENP8 block-2	SENP6 inh	SENP8 confirm	SENP6 confirm	SENP7 confirm	Casp3 SENP sel	SENP luc ctr
Oc1ccc(-c2nc3ncccn3c2Nc2ccc3c(c2)OCO3)cc1	-14	93*	13	18	17	86*	9	8	-7	-3	6
COc1cccc(NC(=O)Nc2ccc3c(c2)OCO3)c1	3	79*	-3	4	55*	73*	54*	51*	84*	74*	71*
CCOC(=O)c1ccccc1N/C=C/C(=O)c1ccccc1	5	31	-310	14	8	50*	32	36	64*	36	34
CCC(C)NC(=O)c1nn(Cc2ccccc2)c(=O)c2ccccc12 (centres undefined)	7	4	3	9	-9	-9	nt	nt	nt	nt	nt
Cc1ccccc1N/C(=N/S(=O)(=O)c1ccccc1)c1ccc(F)cc1	0	5	16	-3	2	21	nt	nt	nt	nt	nt
Cc1c(C)c2ccc(OCc3ccc(C(=O)O)o3)c(C)c2oc1=O	10	50*	-299	4	65*	77*	9	66*	79*	16	57*
Cc1ccc(S(=O)(=O)N2CCC(=O)N([C@H](COCc3ccc(Cl)c(Cl)c3)Cc3ccccc3)CC2)cc1	nt	nt	2	nt	nt	nt	nt	nt	nt	nt	nt
Cc1cc(N(C)C)ccc1N=Nc1ccc(N)cc1	-350	26	35	25	34	46	nt	nt	nt	nt	nt

Source: PubChem BioAssay
